LMPTP block: blocks human LMPTP phosphatase; P24666; recombinant LMPTP-A, OMFP fluorogenic substrate, fluorescence intensity; inhibition, % at 20 µM; hit rate 0.22% among 360,000; AID 651560;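 active = compounds that cut the enzyme signal by at least half of the control window in the single-dose screen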;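 also: plate controls were DMSO wells with enzyme plus substrate for no effect and substrate without enzyme for full effect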
Target sequence (P24666 whole entry, looked up): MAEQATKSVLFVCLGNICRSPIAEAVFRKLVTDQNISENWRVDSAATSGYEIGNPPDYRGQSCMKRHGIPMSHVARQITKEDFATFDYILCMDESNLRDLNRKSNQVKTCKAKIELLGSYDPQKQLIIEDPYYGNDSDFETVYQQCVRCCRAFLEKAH
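Test system: LMPTP-A, protein tyrosine phosphatase of low molecular weight; Input: 0.625 nM enzyme; Incubation: 50 min dark incubation at room temperature; Signal: endpoint fluorescence intensity from OMFP dephosphorylation; Read-out basis: % inhibition versus control wells.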
DNMT1 inh: blocks human DNA methyltransferase DNMT1. P26358. DNMT1 molecular beacon, Hinp1I cleavage, fluorescence. inhibition (reported as % activation of signal), % at 10 µM. hit rate 0.83% among 360,000; in the data active = inhibition above about 50%
SUMO1 PPI mod: SUMO1-SIM interaction modulation; inhibition, % at 20 µM; P63165; hit rate 0.33% among 360,000; SUMO1 binding to a labelled peptide, TR-FRET, 1 h; in the data active = inhibition above about 37%
Scp-1 inhibitor: blocks human Scp-1 phosphatase activity; hit rate 0.88% among 340,000; inhibition, % at 20 µM; Recombinant Scp1, phosphopeptide, malachite green phosphate absorbance;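 active = inhibition above about 50% at 20 µM, limit read from the data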;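 also: plate controls were DMSO wells with enzyme for no effect and wells lacking enzyme for full effect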
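Material – SCP-1 phosphatase catalytic domain, residues 76-261 · Buffer or medium – Acidic Tris acetate buffer with magnesium and detergent · Also added – Phospho 17-mer peptide substrate · Compound – single 20 µM dose, 1% DMSO · Times – 45 min room-temperature reaction, 5 min colour, 30 min stabiliser · Technique – Phosphate-binding colour reagent, absorbance read at 630 nm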
GRK2 aptamer HTS: blocks RNA aptamer binding to human GRK2 | AID 488847 | hit rate 0.59% among 330,000 | bead flow cytometry, FAM-aptamer displacement from GRK2 | inhibition of aptamer binding, % at 10 µM;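 active = inhibition of aptamer binding above 40%, roughly 3 SD of noise, on plates passing a quality check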;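 also: median bead fluorescence of bound FAM aptamer so fluorescent compounds give negative values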
STEP block: inhibitors of human striatal-enriched phosphatase STEP | P54829 | recombinant STEP, OMFP fluorogenic substrate, fluorescence | inhibition, % at 20 µM | hit rate 0.25% among 360,000 | AID 588621;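 active = inhibition at 20 µM, scaled per plate between control wells, above about 37%, limit read from the data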;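 also: 0% = DMSO with enzyme and substrate and 100% = substrate only without enzyme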
Target sequence (P54829 whole entry, looked up): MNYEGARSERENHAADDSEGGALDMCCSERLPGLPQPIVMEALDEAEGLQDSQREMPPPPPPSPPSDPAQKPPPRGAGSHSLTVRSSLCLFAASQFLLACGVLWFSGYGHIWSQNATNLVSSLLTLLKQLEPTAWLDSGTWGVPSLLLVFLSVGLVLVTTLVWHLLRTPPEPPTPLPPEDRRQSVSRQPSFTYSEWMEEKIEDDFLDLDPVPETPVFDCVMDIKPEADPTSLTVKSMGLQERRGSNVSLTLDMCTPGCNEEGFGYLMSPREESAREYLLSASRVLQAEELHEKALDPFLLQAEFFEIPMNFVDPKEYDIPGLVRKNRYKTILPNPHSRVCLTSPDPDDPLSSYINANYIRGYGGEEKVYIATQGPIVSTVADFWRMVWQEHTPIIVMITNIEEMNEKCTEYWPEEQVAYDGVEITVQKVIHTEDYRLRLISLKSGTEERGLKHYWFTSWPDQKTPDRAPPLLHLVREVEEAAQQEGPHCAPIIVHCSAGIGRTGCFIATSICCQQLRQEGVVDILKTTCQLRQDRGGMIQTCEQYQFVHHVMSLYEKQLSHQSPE
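System: isolated STEP enzyme; schedule: 20 min enzyme reaction at room temperature, protected from light; medium: Bis-Tris buffer pH 6.0, 2.5 mM DTT, 0.005% Tween 20; signal: fluorescence, 480/540 nm; dosing: single compound dose of 20 µM, 1% DMSO final; also added: OMFP substrate, 25 µM final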
GRK2 inh confirm: human GRK2 inhibition confirmation, cherry pick 1; shares compounds with GRK2 aptamer HTS; aptamer displacement, % at 10 µM; hit rate 4% among 2,000; bead-bound GRK2, FAM-aptamer displacement, flow cytometry; AID 504451;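 active = aptamer displacement above 40%, near three times the noise of non-fluorescent compounds, on plates passing quality checks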;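 also: negative values mostly reflect intrinsic compound fluorescence rather than true enhancement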
Aptamer quench SP: aptamer fluorescence quenching in GRK2 counter-screen | shares compounds with GRK2 aptamer HTS | Carboxyfluorescein RNA aptamer on beads, flow cytometry quenching; stronger effect = lower value | fluorescence response (% of DMSO), % at 10 µM | 2,000 tested, under 10 active;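 active = compounds that quench the bead-bound fluorescent RNA probe, cutting fluorescence to under half of the solvent control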;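 also: counterscreen run without GRK2 so only probe quenching by compound is measured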
GRK2 confirm 2: confirmation of human GRK2 inhibitors binding RNA aptamer site. shares compounds with GRK2 aptamer HTS. bead-bound GRK2, FAM-aptamer displacement, flow cytometry. inhibition of aptamer binding, % at 10 µM. 360 tested, under 10 active;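 active = inhibition of aptamer binding above 40%, about triple the noise seen with nonglowing compounds, on plates passing quality control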;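 also: negative values mostly come from compounds that fluoresce themselves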
FAM quench CP2: quenches fluorescent RNA aptamer, GRK2 hit artifact; shares compounds with GRK2 aptamer HTS; carboxyfluorescein RNA aptamer beads, flow cytometry quenching; stronger effect = lower value; fluorescence response vs DMSO, % at 10 µM; 360 tested, under 10 active; AID 588494;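 active = response vs DMSO under 50%, meaning signal dropped by over half, treated as fluorescence quencher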;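 also: labelled aptamer on streptavidin beads without GRK2 as a quench counter-screen; 100% = bead fluorescence of DMSO wells and lower means quenching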
Numbers without * were called inactive. A selection: hits, their analogues and other compounds. The true share with any hit is near 2.1%.

`O=C(COC(=O)c1cc(=O)[nH]c2ccccc12)NC(=O)c1ccccc1` gave LMPTP block 1, DNMT1 inh 9, SUMO1 PPI mod -13, Scp-1 inhibitor -1, GRK2 aptamer HTS 68*, STEP block -2, GRK2 inh confirm -3 and Aptamer quench SP 110.
For CC(=O)Oc1ccc(-c2csc(Nc3ccc(S(N)(=O)=O)cc3)n2)cc1 the results were LMPTP block 1, DNMT1 inh -5, SUMO1 PPI mod 0, Scp-1 inhibitor -12, GRK2 aptamer HTS 1 and STEP block -2.
Screening COc1ccc(C2Nc3cccc4cccc(c34)N2)cc1Br returned LMPTP block 6, DNMT1 inh -6, SUMO1 PPI mod 13, Scp-1 inhibitor 9, GRK2 aptamer HTS 68*, STEP block 11, GRK2 inh confirm -7 and Aptamer quench SP 100.
`CC(Nc1nc(-c2cccc(Br)c2)cs1)c1nc2cc(Cl)c(N3CCCCC3)cc2n1CCOCCO` (stereo not given) gave LMPTP block 3, DNMT1 inh -8, SUMO1 PPI mod -3, Scp-1 inhibitor 0, GRK2 aptamer HTS 3, STEP block -1, GRK2 inh confirm 3 and Aptamer quench SP 100.
Screening CC(=O)N1CCN(C(=O)c2cc(S(=O)(=O)N(C)Cc3ccccc3)ccc2Cl)CC1 returned LMPTP block -11, DNMT1 inh -1, SUMO1 PPI mod -5, Scp-1 inhibitor -7 and STEP block 2.
`N#Cc1cccc(NC(=O)CNc2cccc(S(=O)(=O)N3CCCCC3)c2)c1` gave LMPTP block 0, DNMT1 inh 1, SUMO1 PPI mod -1, Scp-1 inhibitor -7, GRK2 aptamer HTS 0, STEP block -3, GRK2 inh confirm 1 and Aptamer quench SP 102.
`Cc1ccc(Cn2cc(/C=N/Nc3ccc([N+](=O)[O-])cn3)c3ccccc32)cc1` gave LMPTP block 3, DNMT1 inh 34, SUMO1 PPI mod -17, Scp-1 inhibitor 2, GRK2 aptamer HTS 2 and STEP block 1.
COc1ccc(OCCN2CCN(C(=O)c3ccc(OC)cc3)CC2)cc1 was read as LMPTP block -1, DNMT1 inh 2, SUMO1 PPI mod -4, Scp-1 inhibitor -2, GRK2 aptamer HTS 0 and STEP block -3.
For CCOC(=O)CC(=O)CSc1ccc2nnc(-c3ccc(C)cc3)n2n1 the results were LMPTP block -1, DNMT1 inh -1, SUMO1 PPI mod -8, Scp-1 inhibitor 0, GRK2 aptamer HTS 100*, STEP block -8, GRK2 inh confirm -2 and Aptamer quench SP 98.
For CCCNC(=O)c1cc(C2CCCCN2C(=O)c2ccccc2)on1 (stereo not given) the results were LMPTP block -1, DNMT1 inh 5, SUMO1 PPI mod 3 and STEP block -1.
For CC(=O)NC(c1cccc(F)c1)c1nc(-c2csc3ccccc23)cs1 (stereo not given) the results were LMPTP block 1, DNMT1 inh 1, SUMO1 PPI mod -13 and STEP block -3.
`CSc1nccc(N/N=C/c2ccccc2)n1` gave LMPTP block 0, DNMT1 inh 0, SUMO1 PPI mod 0, Scp-1 inhibitor -9, GRK2 aptamer HTS 0 and STEP block 0.
COCCn1c(-c2ccc(OC)cc2)nc2ccccc21 was read as LMPTP block 1, DNMT1 inh -1, SUMO1 PPI mod 0, Scp-1 inhibitor -11, GRK2 aptamer HTS 24 and STEP block 0.
Cc1cccc(NC(=O)c2ccc(OCc3c(C)noc3C)cc2)n1 was read as LMPTP block -8, DNMT1 inh -2, SUMO1 PPI mod -4, Scp-1 inhibitor -9, GRK2 aptamer HTS 0 and STEP block -3.
`COc1cc(OC)c(OC)cc1/C=N/NC(=O)CSc1ccccc1F` gave LMPTP block 0, DNMT1 inh -1, SUMO1 PPI mod -11, Scp-1 inhibitor 2, GRK2 aptamer HTS 90*, STEP block 0, GRK2 inh confirm 4 and Aptamer quench SP 95.
For COc1ccc(NC(=O)CCS(=O)(=O)c2cccc3nonc23)cc1 the results were LMPTP block -2, DNMT1 inh 0, SUMO1 PPI mod -33, Scp-1 inhibitor -1, GRK2 aptamer HTS 1 and STEP block -2.
`COc1ccc2cc(C#N)c(SCC(=O)NNC(=O)Cc3ccccc3)nc2c1` gave LMPTP block -1, DNMT1 inh 21, SUMO1 PPI mod 4, Scp-1 inhibitor -11, GRK2 aptamer HTS 3 and STEP block 1.
Cc1ccc(C(=O)NC(=S)NCc2ccco2)cc1 was read as LMPTP block 2, DNMT1 inh -8, SUMO1 PPI mod 1, Scp-1 inhibitor 14, GRK2 aptamer HTS 1 and STEP block 0.
`O=[N+]([O-])c1cc(/C=N/Nc2nc3ccccc3[nH]2)c(O)cc1O` gave Scp-1 inhibitor 56*, GRK2 aptamer HTS 45*, GRK2 inh confirm 5 and Aptamer quench SP 111.
Screening Cc1cc(NC(=O)Nc2cccc(C(F)(F)F)c2)n(C)n1 returned LMPTP block -1, DNMT1 inh 2, SUMO1 PPI mod -3, Scp-1 inhibitor -3, GRK2 aptamer HTS 74*, STEP block -1, GRK2 inh confirm -2 and Aptamer quench SP 99.
`O=S(=O)(c1ccccc1)c1nnn2c1nc(NC1CCN(Cc3ccccc3)CC1)c1cc(Cl)ccc12` gave LMPTP block 27, DNMT1 inh -1, SUMO1 PPI mod -13, Scp-1 inhibitor 6, GRK2 aptamer HTS 0 and STEP block 12.
CCOc1ccccc1OCCCC(=O)OCC(=O)Nc1cccc(Cl)c1 was read as LMPTP block 1, DNMT1 inh -1, SUMO1 PPI mod -4, Scp-1 inhibitor -11, GRK2 aptamer HTS 81*, STEP block 1, GRK2 inh confirm -1 and Aptamer quench SP 102.

Screens from PubChem BioAssay.
